# Measurements taken from PMC10674630 (Diabetes, Metabolic Syndrome and Obesity, 2023).
# “Also recorded” adds a separate entry of the source. Where two headings read alike, the source gives them in different places. *1 amine or outer side, *2 acyl side, *3 side chain or, on linkers, in order; H or OH if unused. Where a SMILES comes first, the peptide text is derived from it. Bridges are numbered along the chain shown (N, C = ends). [ ]: non-standard residue; d: D form. X1 = CC(C)CCCCCCCCC[C@H](CC(=O)[*:1])O[*:2]
# Tests used:
# [1] = test system: S. aureus (ATCC 25923 and MRSA SA 452); assay: Mutant prevention / resistance selection, both strains; assay type: cell-based; details: S. aureus
# Summary of the method: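 Strains were grown 24 h in MH broth, centrifuged at 4000×g for 10 min and resuspended to 1×1010 CFU/mL. […] MPC was the lowest concentration preventing colonies. MPC/MIC ratio defined the mutant selection window.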
# penicillinase = assay: Penicillinase inhibition assay; assay type: biochemical
# Summary of the method: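 Penicillin K (10,000 U/mL) added at 2:1 to mixture, 1 h at 37 °C. Then 0.01 mol/L iodine for 15 min, back-titrated with 0.01 mol/L Na2S2O3 to colourless, starch indicator near endpoint. Thiosulfate consumed is inversely related to enzyme activity.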
# SA 452 [2] = assay: Bacterial growth curves, SA 452; assay type: cell-based, S. aureus; details: for Growth inhibition: 24-h exposure, 0, 1/2×MIC, MIC, 2×MIC
# Summary of the method: (§1)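 Cultures of ATCC 25923 and a clinical MRSA strain were diluted to 1×10^6 CFU/mL in MH broth with surfactin at 0, 1/2×MIC, MIC or 2×MIC, with an MH broth-only negative control. Tubes were shaken at 200 rpm and 35 °C for 24 h. OD600 was read at 0, 4, 8, 12 and 24 h. Runs were done in triplicate.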
# fnbB = details: S. aureus; cited from earlier work
# S. aureus biofilm = details: ref 28 (Liu et al), cited from earlier work
# SA 452 [3] = test system: SA 452
# ATCC 25923 [4] = test system: ATCC 25923
# SA 452 [5] = assay: Microbroth dilution MIC, SA 452; assay type: cell-based, S. aureus; details: SA 452 (MRSA), triplicate
# Summary of the method: (§2)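 Surfactin was dissolved in sterile distilled water and tested by broth microdilution in MH broth. Strains were a reference strain and MALDI-TOF-identified clinical isolates from diabetic foot ulcers. MIC was the lowest concentration without visible growth. For MBC, 10 µL from clear wells was plated on MH agar for 24 h at 37 °C, and MBC was the lowest concentration giving no colonies. Tests were run in triplicate.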
# SA 326 = assay: Microbroth dilution MIC, SA 326; assay type: cell-based, S. aureus; details: SA 326 (MRSA), triplicate
# Summary of the method: as §2
# human red blood cells = assay: Human red blood cells hemolysis assay; assay type: cell-based; details: 1 h, 37 °C
# Summary of the method: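 Whole blood from healthy human volunteers was spun at 1000×g for 5 min, and the RBCs were washed three times in PBS and resuspended in PBS. RBC suspension was mixed 1:1 with serial surfactin dilutions and incubated 1 h at 37 °C, then supernatant A570 was read. Hemolysis % was scaled between 0.1% DMSO (negative) and 0.1% Triton X-100 (positive).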
# ATCC 25923 [6] = assay: Transmission electron microscopy; assay type: cell-based, S. aureus; details: 5×MIC, 1 h, control 0.05% DMSO
# ATCC 25923 [7] = assay: Microbroth dilution MIC, ATCC 25923; assay type: cell-based, S. aureus; details: triplicate
# Summary of the method: as §2
# [8] = test system: ATCC 25923 biofilm formation; assay: Biofilm inhibition assay; assay type: cell-based, S. aureus
# Summary of the method: (§3)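 Overnight cultures were diluted in TSB containing serial surfactin dilutions (1/64×MIC to 2×MIC) to 1×10^6 CFU/mL and grown in triplicate wells for 24 h at 37 °C. Wells were washed three times with PBS and stained with 0.5% crystal violet for 20 min. After air-drying, stain was solubilised in 95% ethanol for 20 min at room temperature and OD570 was read.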
# [9] = test system: S. aureus biofilm formation; assay: Biofilm inhibition assay; assay type: cell-based
# Summary of the method: as §3
# ATCC 25923 [10] = assay: Bacterial growth curves, ATCC 25923; assay type: cell-based, S. aureus
# Summary of the method: as §1
# Gram-negative bacteria = assay: Efficacy against Gram-negative bacteria; assay type: cell-based; details: data not shown
# SA 366 = assay: Microbroth dilution MIC, SA 366; assay type: cell-based, S. aureus; details: SA 366 (MDR), triplicate
# Summary of the method: as §2
# icaD = details: cited from earlier work
# [11] = test system: standard and clinical strains of Staphylococcus aureus; assay: MIC and MBC by microbroth dilution, all selected strains; assay type: cell-based
# Summary of the method: as §2
# SA 095 = assay: Microbroth dilution MIC, SA 095; assay type: cell-based, S. aureus; details: SA 095 (non-MDR), triplicate
# Summary of the method: as §2
# SA 452 biofilm formation = assay: Biofilm inhibition assay; assay type: cell-based, S. aureus
# Summary of the method: as §3
# icaA = details: cited from earlier work
# sortaseA = details: S. aureus; cited from earlier work
# fnbA = details: S. aureus; cited from earlier work
# [12] = 1.5 mg/mL, ref 39 (Englerová et al)
smiles,measurement,setting,value
"CC(C)CCCCCCCCC[C@@H]1CC(=O)N[C@@H](CCC(=O)O)C(=O)N[C@@H](CC(C)C)C(=O)N[C@H](CC(C)C)C(=O)N[C@@H](C(C)C)C(=O)N[C@@H](CC(=O)O)C(=O)N[C@H](CC(C)C)C(=O)N[C@@H](CC(C)C)C(=O)O1 [Surfactin, surfactin] (EL[dL]VD[dL]L; linker N-C via X1 (inferred))",In vitro resistance development,[1],In vitro resistance was not readily produced
same,Volume of Na2S2O3 consumed (penicillinase inhibition),"penicillinase; […], 10,000 U/mL penicillinase, 18 h, 35 °C, penicillinase-only control 0.5 mL",2.25 mL
same,Penicillinase inhibition (in words),penicillinase; iodometry,"directly inhibited penicillinase activity, but not as much as the clavulanate potassium; also recorded: significantly reduced penicillinase activity"
same,Growth inhibition,SA 452 [2]; OD600,inhibited the growth of ATCC 25923 and SA 452 in a dose-dependent manner
same,Growth inhibition,"SA 452 [2]; OD600, listed as surfactin",inhibited the growth of both ATCC 25923 and SA 452 in a dose-dependent manner
same,Growth inhibition at MIC and 2×MIC,SA 452 [2]; MIC and 2×MIC,almost completely inhibited
same,Growth reduction at half the MIC,"SA 452 [2]; from 4 h, 1/2×MIC",significantly reduced from 4 h
same,Expression of fnbB (in words),fnbB,inhibit the expression
same,Biofilm removal rate,"S. aureus biofilm; 0.2% surfactin, 4 h",80%
same,Reduction of biofilm production,"S. aureus biofilm; one-quarter MIC, S. aureus",60%
same,FICI,SA 452 [3]; surfactin with ampicillin,0.133
same,Fold Change,SA 452 [3]; surfactin with ampicillin,8
same,FICI,SA 452 [3]; surfactin with ciprofloxacin,2
same,FICI,SA 452 [3]; surfactin with erythromycin,2
same,FICI,SA 452 [3]; surfactin with gentamicin,0.25
same,Fold Change,SA 452 [3]; surfactin with gentamicin,8
same,FICI,SA 452 [3]; surfactin with oxacillin,0.156
same,Fold Change,SA 452 [3]; surfactin with oxacillin,8
same,FICI,SA 452 [3]; surfactin with tetracycline,0.133
same,Fold Change,SA 452 [3]; surfactin with tetracycline,8
same,FICI,ATCC 25923 [4]; surfactin with ampicillin,0.5
same,Fold Change,ATCC 25923 [4]; surfactin with ciprofloxacin,2
same,Fold Change,ATCC 25923 [4]; surfactin with erythromycin,8
same,FICI,ATCC 25923 [4]; surfactin with oxacillin,0.25
same,Fold Change,ATCC 25923 [4]; surfactin with oxacillin,8
same,FICI,ATCC 25923 [4]; surfactin with tetracycline,0.188
same,Fold Change,ATCC 25923 [4]; surfactin with tetracycline,8
same,MIC,SA 452 [5],512 µg/mL
same,MIC,SA 326,1024 µg/mL
same,Hemolysis at 16×MIC,"human red blood cells; 16×MIC, human RBC",> 5%
same,Hemolysis below 16×MIC,"human red blood cells; all concentrations less than 16×MIC, human RBC",no hemolysis was observed
same,Concentration at which hemolytic activity (hemolysis > 5%) occurred,"human red blood cells; human RBC in PBS, A570, Triton X-100 positive control",16 ×MIC
same,Cytotoxicity to RBCs (in words),human red blood cells; human RBC,limited toxicity on human red blood cells; also recorded: extremely low cytotoxicity to RBCs; also recorded: very low cytotoxicity to erythrocytes
same,Cell structure by TEM,ATCC 25923 [6],"damaged structure, leading to cell lysis and death; also recorded: irregular and collapsed surfaces, content leakage, and cell death"
same,MIC,ATCC 25923 [7],512 µg/mL
same,"Biofilm inhibition, dose dependence",[8]; 1/64×MIC to 2×MIC,dose-dependent inhibitory effect
same,Inhibition of biofilm formation,"[8]; 2×MIC, crystal violet, 24 h, 37°C",80%
same,Concentration from which biofilm inhibition starts,"[8]; crystal violet, OD570, 24 h, 37°C, TSB",1/16
same,Biofilm inhibition at 1/16×MIC (in words),[9]; 1/16×MIC,significantly inhibited
same,Biofilm inhibition (in words),[9]; S. aureus,significantly prevented the S. aureus biofilm formation; also recorded: dose-dependent inhibitory effect on S. aureus biofilm formation; also recorded: significantly reducing biofilm production
same,Growth inhibition,"ATCC 25923 [10]; 24-h exposure, 0, 1/2×MIC, MIC, 2×MIC, OD600",inhibited the growth of ATCC 25923 and SA 452 in a dose-dependent manner
same,Growth inhibition at MIC and 2×MIC,ATCC 25923 [10]; MIC and 2×MIC,almost completely inhibited
same,Growth reduction at half the MIC,"ATCC 25923 [10]; from 4 h, 1/2×MIC",significantly reduced from 4 h
same,Efficacy against Gram-negative bacteria relative to Gram-positive,Gram-negative bacteria,less than that of Gram-positive bacteria
same,MIC,SA 366,512 µg/mL
same,Downregulation of icaD expression,icaD; [12],1.85 fold
same,Expression of icaD (in words),"icaD; 2×MIC, ref 28 (Liu et al)",significantly reduced the expression
same,Antibacterial activity (in words),"[11]; S. aureus from DFUs (non-MDR, MDR, MRSA) and ATCC 25923",antibacterial and bactericidal activity against S. aureus strains; also recorded: effectively inhibited the growth of S. aureus
same,Difference in MICs between strains with different resistance patterns,"[11]; non-MDR, MDR, MRSA, ATCC 25923",no significant difference in MICs
same,MIC,SA 095,512 µg/mL
same,MRSA biofilm inhibition at 2×MIC (in words),"SA 452 biofilm formation; MRSA, 2×MIC",almost completely inhibited
same,"Biofilm inhibition, dose dependence","SA 452 biofilm formation; SA 452, 1/64×MIC to 2×MIC",dose-dependent inhibitory effect
same,Inhibition of biofilm formation,"SA 452 biofilm formation; SA 452, 2×MIC, crystal violet, 24 h, 37°C",more than 95%
same,Concentration from which biofilm inhibition starts,"SA 452 biofilm formation; SA 452, crystal violet, OD570, 24 h, 37°C, TSB",1/16
same,Downregulation of icaA expression,icaA; [12],2.82 fold
same,Expression of icaA (in words),"icaA; 2×MIC, ref 28 (Liu et al)",significantly reduced the expression
same,Expression of sortaseA (in words),sortaseA,inhibit the expression
same,Expression of fnbA (in words),fnbA,inhibit the expression
